High-throughput results (PubChem)
FXIIa inh: human FXIIa protease inhibitors, primary screen, biochemical, 1536-well; Coagulation factor XII (Homo sapiens), P00748; purified FXIIa, Boc-QGR-AMC fluorogenic substrate, 2 h; inhibition, % at 5 µM; 0.3% of 220,000 active; AID 800, 2007; in the data active means inhibition above about 40%
FXIa inh: human FXIa protease inhibitors, primary screen, biochemical, 1536-well; Coagulation factor XI (Homo sapiens), P03951; purified FXIa, Boc-Glu-Ala-Arg-AMC fluorogenic substrate; inhibition, % at 5 µM; 0.14% of 220,000 active; AID 798, 2007;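 active means inhibition of at least 40%; inactive means inhibition below 40%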;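 further: fluorescence of freed AMC excited at 355 nm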
KLK5 inh: human KLK5 protease inhibitors, primary screen, biochemical, 1536-well. recombinant hK5, fluorogenic AMC substrate cleavage. inhibition, % at 5 µM. 0.59% of 210,000 active. AID 873, 2007;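 active means inhibition of 40% or more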
Platelet DG rel: inhibitors of platelet dense granule secretion, primary screen, cell-based, MLPCN, human platelets; human platelet-rich plasma, SFLLRN dense granule ATP release, luminescence; AID 1663, 2009; inhibition, %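 (compounds screened at 7.5 µM in platelet-rich plasma)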; 0.22% of 300,000 active;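 active means mean replicate score, as percent of positive control, at or above 50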
thrombin 1536: human alpha-thrombin inhibitors, primary screen, counter-screen for coagulation protease inhibitor project, biochemical, 1536-well, fluorogenic AMC substrate; AID 1046, 2008; 0.26% of 220,000 active; inhibition, % at 5 µM; Boc-VPR-AMC fluorogenic substrate cleavage; Prothrombin (Homo sapiens), P00734;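 active means inhibition at or above 40%; inactive means inhibition below 40%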
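Material: human alpha-thrombin protein. Incubation: reaction at ambient temperature. Technique: fluorescence of released AMC, ex 355 nm, em 460 nm. Control set: no-compound enzyme wells and no-enzyme blanks. Also added: Boc-VPR-AMC substrate, 15 µM final. Buffer or medium: pH 7.5 Tris (50 mM) with NaCl 150 mM, Tween 20 0.05%.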
Wee1 degr inh: Wee1 degradation inhibitors, primary screen, cell-based, HeLa, Wee1K328M-luciferase, luminescence; reporter increase, % at 5 µM; HeLa Luc-Wee1K328M stability; 100% = proteasome inhibitor MG132 effect; Wee1-like protein kinase (Homo sapiens), P30291; AID 1321, 2008; 1.2% of 220,000 active;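 active means activation above the mean of all tested compounds plus 3 SD, set per screening run, cut at about 8.8% in these data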;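 further: cells exposed to compound for 20 h before luminescence read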
Target sequence (P30291 whole entry K328M): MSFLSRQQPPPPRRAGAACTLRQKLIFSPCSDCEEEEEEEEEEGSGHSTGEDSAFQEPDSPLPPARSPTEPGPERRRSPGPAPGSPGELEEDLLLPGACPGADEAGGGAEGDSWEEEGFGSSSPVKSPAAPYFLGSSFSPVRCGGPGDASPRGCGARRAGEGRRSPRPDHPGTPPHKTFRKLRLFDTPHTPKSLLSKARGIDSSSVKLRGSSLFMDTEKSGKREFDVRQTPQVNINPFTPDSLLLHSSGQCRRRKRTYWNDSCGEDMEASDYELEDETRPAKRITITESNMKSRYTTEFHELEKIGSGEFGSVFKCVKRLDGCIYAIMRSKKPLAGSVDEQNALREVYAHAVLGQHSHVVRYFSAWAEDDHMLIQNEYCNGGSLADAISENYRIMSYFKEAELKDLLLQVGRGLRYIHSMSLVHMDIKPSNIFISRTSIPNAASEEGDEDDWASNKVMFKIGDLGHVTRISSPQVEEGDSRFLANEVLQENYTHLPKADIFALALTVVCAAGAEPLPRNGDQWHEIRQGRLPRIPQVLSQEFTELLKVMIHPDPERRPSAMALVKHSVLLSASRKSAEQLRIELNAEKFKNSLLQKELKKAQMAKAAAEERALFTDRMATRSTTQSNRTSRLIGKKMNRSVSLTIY
A number is an active result; 0 = inactive; - = no result given. Only some compounds are listed: those with a hit (about 1.8% of all), similar ones and a draw of the others.

SMILES	FXIIa inh	FXIa inh	KLK5 inh	Platelet DG rel	thrombin 1536	Wee1 degr inh
CC(C)c1ccc2[nH]c3c(c2c1)[C@@H]1CCN2C(=O)CCC[C@H](C3)[C@H]12	-	-	-	0	-	-
O=C(NCCCCNC(=O)c1ccc(Br)s1)c1ccc(Br)s1	0	0	0	0	0	16
COc1cc2c(cc1OC)-c1cc(Nc3ccccc3)nc(=O)n1CC2	0	0	0	130.6	0	0
c1ccc(-n2nnnc2Cc2nnnn2-c2ccccc2)cc1	0	0	72.6	0	0	0
Cc1noc(C)c1COc1ccc(C(=O)NCc2ccccn2)cc1	0	0	41.0	0	0	0
Cc1[nH]c(=O)[nH]c(=O)c1/C=N/NC(=O)[C@H](C)N	0	0	52	0	0	0
Cc1ccc(S(=O)(=O)N/N=C/c2ccc(OCC(=O)NC(C)C)cc2)cc1	-	-	-	0	-	0
CCOC(=O)C1(C)C=C(Nc2cccc(OC)c2)C(=O)N1c1ccccc1 (stereo not drawn)	0	0	44	0	0	0
CCCCn1c(N)c(N(Cc2ccccc2OC)C(=O)C(C)Oc2ccc(F)cc2)c(=O)[nH]c1=O (stereo not drawn)	-	-	-	0	-	-
CCC(Cc1ccccc1)NC(=O)C1CCN(S(=O)(=O)c2ccc3c(c2)CC(C)N3C(C)=O)CC1 (stereo not drawn)	-	-	-	0	-	-
COc1cc(O)oc1C=Nc1ccc(C(=O)O)cc1	0	0	0	70	0	0
O=C1CC(N2CCN(Cc3ccccc3)CC2)C(=O)N1CCc1ccccc1 (stereo not drawn)	0	0	0	0	0	0
COc1cc(CC(=O)Nc2sc3c(c2C(N)=O)CCCC3)cc(OC)c1OC	-	-	-	0	-	-
CCOC(=O)CNC(=S)N(CCCN1CCCCC1)Cc1cccs1	0	0	-	0	0	9.8
Cc1[nH]c(=O)[nH]c(=O)c1/C=N/NC(=O)CCNC(=O)OC(C)(C)C	0	0	0	77	0	0
c1ccc2nc(-c3ccc(N4CCOCC4)cc3)ccc2c1	0	0	0	57	0	0
Nc1nc(Nc2ccccc2)nc2ccccc12	0	0	0	59.0	0	0
O=S1(=O)CC2N=C(N(Cc3c(F)cccc3Cl)c3ccccc3F)SC2C1 (stereo not drawn)	0	0	0	0	0	0
O=C(NCCc1ccccn1)c1ccc(NS(=O)(=O)c2ccc(F)cc2)cc1	0	0	0	0	0	0
Cc1ccc2c(c1)[nH]c1c(=O)n(CCC3=CCCCC3)cnc12	0	0	0	-	64	0
Cc1cc(C)nc(Oc2ccc(Br)cc2Br)n1	0	0	0	0	0	9.1
C=CCNc1nc(Cl)ncc1F	0	0	0	0	0	0
COc1ccc(N(CC(=O)NC(C)(C)C)S(=O)(=O)c2ccccc2)cc1OC	0	0	0	0	0	0
O=C(COC(=O)c1cccnc1Cl)NCc1ccco1	0	0	0	0	0	0
CC(C)c1cc(C(F)(F)F)n2nc(C(=O)Nc3ccc(-n4cnnn4)cc3)cc2n1	0	0	0	0	0	0
SMILES	FXIIa inh	FXIa inh	KLK5 inh	Platelet DG rel	thrombin 1536	Wee1 degr inh
CCOC(=O)C1(Cc2ccc(Cl)cc2)CCN(C(=O)c2ccoc2)CC1	0	0	-	0	0	0
CCOC(=O)c1cc(-c2ccc(C)cc2)n(CC(=O)NCc2ccco2)c1C	0	0	54	0	0	0
COC(=O)c1nc(NC(=O)c2ccccc2Cl)n[nH]1	81.9	0	48.2	0	-	0
CC1CCC2(CC1)NC(=S)N(C(C)(C)C)N2 (stereo not drawn)	0	0	42.1	0	0	0
Cc1ccc(-c2csc(N/N=C/c3ccco3)n2)c(C)c1	0	0	0	0	0	9.6
O=C(c1ccc(-c2ccc([N+](=O)[O-])cc2)o1)N1CCCCC1	0	0	0	0	60.6	0
CN(C)C(=O)C(=O)c1cccn1-c1cccc(Cl)c1C#N	0	0	-	0	0	0
Cc1ccc(S(=O)(=O)N2CCN(Cc3cc(C(C)C)ccc3O)CC2)cc1	43	0	0	0	0	0
COc1nc(NCCN2CCOCC2)nc(Nc2ccccc2)n1	0	0	68.7	0	0	0
Nc1nc(Nc2ccc(Cl)cc2)nc2ccccc12	0	0	0	72.5	0	0
CN(C)S(=O)(=O)N(CC(=O)N1CCOCC1)c1ccccc1	0	0	0	0	0	0
COc1ccc(/C=C/c2cc(C(=O)O)c3ccccc3n2)cc1	0	0	0	0	0	0
CCCCCN1CC(O)=C(c2nc3ccccc3[nH]2)C1=N	0	0	0	0	0	10
COc1ccc(/C=C(/NC(=O)c2ccco2)C(=O)Nc2ccc(C(=O)O)cc2)cc1	-	-	-	0	-	-
CNC(=S)N/N=C/C1=CCC2CC1C2(C)C (stereo not drawn)	0	0	0	0	0	0
O=C(COC(=O)/C=C/c1cn(-c2ccccc2)nc1-c1ccc2c(c1)OCCO2)NC1CCS(=O)(=O)C1 (stereo not drawn)	0	0	0	52.5	0	0
CCN1C(=O)Nc2cccc3cccc1c23	-	-	-	59	-	-
O=C(CCS(=O)(=O)Cc1ccccc1F)NCc1ccccc1Cl	0	0	0	0	0	0
Cc1ccccc1C(=O)NCC(=O)NCC1(N2CCOCC2)CCCCC1	-	-	-	0	-	-
Cc1[nH][nH]c(=O)c1C(c1ccccc1[N+](=O)[O-])C(C#N)C#N (stereo not drawn)	0	0	0	0	0	0
CCn1ccnc1CN(C)Cc1cn[nH]c1-c1ccc(OC)c(F)c1	0	0	-	0	0	0
CC(C)NC(=O)c1ccc(C(C)C)cc1	0	0	0	0	78	0
O=C(Nc1ccc(F)cc1)N1CCc2ccccc2C1	0	0	0	0	0	0
Cc1ccc(C(=O)N/C(=C/c2ccc(-c3cccc([N+](=O)[O-])c3)o2)C(=O)NC(C)(C)C)cc1	42.8	0	0	0	0	0
Cc1ccccc1C(=O)NC1CCSC1=O (stereo not drawn)	0	50	0	0	0	0
SMILES	FXIIa inh	FXIa inh	KLK5 inh	Platelet DG rel	thrombin 1536	Wee1 degr inh
COc1ccc(-c2cc3ccc(O)cc3oc2=O)cc1OC	-	-	-	71	-	-
Brc1c(C[n+]2ccccc2)nc2ccccn12	53.1	0	0	0	0	0
COP(=O)(OC)c1nc(-c2ccc(C)cc2)oc1N1CCCCC1	-	-	-	0	-	-
CC(C)N1CC(O)=C(c2nc3ccccc3[nH]2)C1=N	0	0	0	0	0	0
CNC(=O)c1c(Br)cnn1-c1ccc(C)cc1	0	0	-	0	0	9.2
CCOc1ccccc1N1CC(O)=C(c2nc3ccccc3s2)C1=N	0	0	0	0	0	10
